Data as given in paper PMC4090943 (Bioorganic & medicinal chemistry letters, 2014).

Key:
[1] = target: rat mGlu5 (Rattus norvegicus, UniProt P31424); assay: Calcium mobilization mGlu5 assay; assay type: cell-based; settings: HEK293A cells expressing rat mGlu5; EC80 glutamate; average of n ≥ 3
[2] = Rat PO tissue distribution study; assay type: in vivo, male Sprague-Dawley rats; settings: rat PO 10 mg/kg, 60 min
Procedure, shortened: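 Male Sprague-Dawley rats (n=2 per time point) received a single 10 mg/kg oral dose in 10% Tween 80 in 0.5% MC. At 60 min they were euthanized and decapitated, and blood, hepatic portal vein and brain were collected. After protein precipitation, plasma and brain homogenate supernatants were analysed by LC-MS/MS.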

[3] = test system: marble burying; assay: Mouse marble burying model of anxiety; assay type: in vivo; settings: mice, IP, 15 minute pretreatment; P < 0.05 vs. vehicle, Dunnett's test
Procedure, shortened: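 Naïve mice given the test compound IP, with a vehicle control group, and then placed with glass marbles in deep bedding. The read-out was the number of marbles buried. n = 7-8 per dose. Each dose group was compared with the vehicle group by Dunnett's test (P < 0.05).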

[4] = test system: the other seven mGlus; assay: Cell based functional mGlu selectivity assays; settings: 10μM
[5] = test system: 68 clinically relevant GPCRs, ion channels, kinases, and transporters; assay: LeadProfilingScreen radioligand binding assay panel; settings: 10 μM compound; 68 targets
[6] = non-human primate regulatory toxicology studies; cited from earlier work
[7] = test system: marble burying; settings: mice; ref 7a,d; cited from earlier work

Sequence of rat mGlu5 (P31424 21-1203): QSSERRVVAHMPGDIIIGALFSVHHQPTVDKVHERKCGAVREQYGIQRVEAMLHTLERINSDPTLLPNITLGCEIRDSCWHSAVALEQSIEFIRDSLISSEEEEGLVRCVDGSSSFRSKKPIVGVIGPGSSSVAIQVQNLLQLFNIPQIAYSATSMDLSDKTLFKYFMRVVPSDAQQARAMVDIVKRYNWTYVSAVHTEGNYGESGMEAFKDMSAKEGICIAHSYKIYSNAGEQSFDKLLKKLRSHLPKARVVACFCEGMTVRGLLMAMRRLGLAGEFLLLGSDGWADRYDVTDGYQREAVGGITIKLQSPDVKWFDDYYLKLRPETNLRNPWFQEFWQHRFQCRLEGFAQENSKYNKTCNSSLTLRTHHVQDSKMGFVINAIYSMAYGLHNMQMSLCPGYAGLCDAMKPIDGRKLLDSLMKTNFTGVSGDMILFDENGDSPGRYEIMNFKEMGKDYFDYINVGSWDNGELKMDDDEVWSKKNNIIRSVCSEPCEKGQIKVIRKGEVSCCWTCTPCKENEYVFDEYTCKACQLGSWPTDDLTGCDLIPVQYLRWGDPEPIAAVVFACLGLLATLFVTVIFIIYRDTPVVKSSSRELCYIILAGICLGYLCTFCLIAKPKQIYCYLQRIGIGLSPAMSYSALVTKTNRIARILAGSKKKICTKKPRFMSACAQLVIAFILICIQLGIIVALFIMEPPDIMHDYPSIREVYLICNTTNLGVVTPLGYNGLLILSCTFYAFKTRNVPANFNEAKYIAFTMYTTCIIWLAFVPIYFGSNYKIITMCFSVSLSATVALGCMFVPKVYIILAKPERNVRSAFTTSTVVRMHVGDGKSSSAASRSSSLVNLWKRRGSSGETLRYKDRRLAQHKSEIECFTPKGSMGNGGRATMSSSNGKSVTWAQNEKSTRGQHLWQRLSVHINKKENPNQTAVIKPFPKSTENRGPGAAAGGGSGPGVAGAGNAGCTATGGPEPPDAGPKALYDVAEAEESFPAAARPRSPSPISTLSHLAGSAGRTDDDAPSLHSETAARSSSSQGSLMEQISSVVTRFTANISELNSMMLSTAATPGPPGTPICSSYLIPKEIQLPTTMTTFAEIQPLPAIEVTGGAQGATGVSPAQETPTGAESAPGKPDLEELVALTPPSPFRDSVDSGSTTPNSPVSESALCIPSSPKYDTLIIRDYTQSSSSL

| mGlu5 pIC50 (± SEM) [1] | SMILES | other results |
| --- | --- | --- |
| <4.5 | O=C(Nc1cncc(Oc2cncc(F)c2)n1)c1cccc(Cl)c1F [Compound 42] |  |
| <4.5 | O=C(Nc1cncc(Oc2cncc(F)c2)n1)c1cc(F)cc(F)c1 [Compound 46] |  |
| <4.5 | O=C(Nc1cncc(Oc2cncc(F)c2)n1)c1cc(Cl)cc(Cl)c1 [Compound 47] |  |
| <4.5 | COc1cc(OC)cc(C(=O)Nc2cncc(Oc3cncc(F)c3)n2)c1 [Compound 49] |  |
| <4.5 | N#Cc1cc(F)cc(C(=O)Nc2cncc(Oc3cncc(F)c3)n2)c1 [Compound 50] |  |
| <4.5 | O=C(Nc1cncc(Oc2cncc(F)c2)n1)c1cccnc1 [Compound 60] |  |
| <4.5 | O=C(Nc1cncc(Oc2cncc(F)c2)n1)c1cccnn1 [Compound 61] |  |
| <4.5 | O=C(Nc1cncc(Oc2cncc(F)c2)n1)c1ccncn1 [Compound 63] |  |
| <4.5 | Cc1ccc(C(=O)Nc2cncc(Oc3cncnc3)n2)s1 [Compound 65] |  |
|  | O=C(Nc1cncc(Oc2cncnc2)n1)c1cc(Cl)ccn1 [Compound 68, 4-chloro-N-(6-(pyrimidin-5-yloxy)pyrazin-2-yl)picolinamide] | HPV (hepatic portal vein) concentration [2]: 1.31 µM; brain concentration [2]: 1450 nM; plasma concentration [2]: 920 nM; doses giving statistically significant inhibition of marble burying [3]: greater than or equal to 10 mg/kg; activity against the other seven mGlus [4]: no detectable activity; significant responses (>50% inhibition of radioligand binding) in panel [5]: no significant responses were found |
|  | O=C(c1ccc(OC(F)F)c(C#Cc2ccccn2)c1)N1Cc2cccnc2C1 [GRN-529] | toxicology finding [6]: biliary epithelial hyperplasia |
|  | Cc1cccc(C#Cc2ccccc2)n1 [MPEP] | effect on marble burying [7]: inhibit marble burying |
|  | CN1CC(=O)NC1=NC(=O)Nc1cccc(Cl)c1 [fenobam] | effect on marble burying [7]: inhibit marble burying |
